# Measurements published in ChEMBL document CHEMBL2203269, “Target-Activated Prodrugs (TAPs) for the Autoregulated Inhibition of MMP12” (ACS Med Chem Lett, 2012).
# B1: Macrophage metalloelastase (Homo sapiens), P39900 (protein)
# chain: MKFLLILLLQATASGALPLNSSTSLEKNNVLFGERYLEKFYGLEINKLPVTKMKYSGNLMKEKIQEMQHFLGLKVTGQLDTSTLEMMHAPRCGVPDVHHFREMPGGPVWRKHYITYRINNYTPDMNREDVDYAIRKAFQVWSNVTPLKFSKINTGMADILVVFARGAHGDFHAFDGKGGILAHAFGPGSGIGGDAHFDEDEFWTTHSGGTNLFLTAVHEIGHSLGLGHSSDPKAVMFPTYKYVDINTFRLSADDIRGIQSLYGDPKENQRLPNPDNSEPALCDPNLSFDAVTTVGNKIFFFKDRFFWLKVSERPKTSVNLISSLWPTLPSGIEAAYEIEARNQVFLFKDDKYWLISNLRPEPNYPKSIHSFGFPNFVKKIDAAVFNPRFYRTYFFVDNQYWRYDERRQMMDPGYPKLITKNFQGIGPKIDAVFYSKNKYYYFFQGSNQFEYDFLLQRITKTLKSNSWFGC
# Substrate: CC(C)C[C@H](NC(=O)CN(C(=O)[C@H](CC(C)C)NC(=O)[C@@H]1CCCN1C(=O)OCc1ccccc1)S(=O)(=O)c1ccc(-c2ccccc2)cc1)C(=O)N[C@@H](CCC(=O)O)C(=O)N[C@@H](CCC(=O)O)C(=O)N[C@@H](C)C(N)=O
# Assay: Ratio of Kcat to Km for human MMP-12
# Outline: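 Recombinant human MMP12 was incubated with the peptidic prodrug substrate. Cleavage at the N terminus of the P1 leucine was monitored by HPLC, and kcat/Km was determined from the HPLC data.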
protein,measurement,value
B1,kcat/Km,3.7 ×10³ /M.s
